Results on 15 compounds are retold here after ChEMBL document CHEMBL2311282, “Asymmetric synthesis and anti-protozoal activity of the 8,4'-oxyneolignans virolin, surinamensin and analogues” (Eur J Med Chem, 2013).

The nature of data set [1]: Toxicity against rat L6 cells after 72 hrs by Alamar blue assay. It counts as cell-based. The method, boiled down:
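Cytotoxicity was measured on the L6 rat skeletal myoblast cell line, with podophyllotoxin as the positive control.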

For data set [2], the system named is Plasmodium falciparum. The data set can be described thus: Anti-protozoal activity against Plasmodium falciparum K1 IEF stage after 72 hrs by [3H]hypoxanthine incorporation assay. It counts as functional, organism-based. The method, boiled down:
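P. falciparum K1 strain was tested at the IEF stage, with chloroquine as the positive control.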

Data set [3] concerns Leishmania donovani. The data set can be described thus: Anti-protozoal activity against Leishmania donovani MHOM-ET-67/L82 amastigotes after 72 hrs by Alamar blue assay. It counts as functional, organism-based. The following applies: MHOM-ET-67/L82, 72 h. In general terms: The colour change of resazurin is a common sign of viable cells or microbes.

Values after ≈ are worked out from the molar mass of the structure shown.

As a reminder, the IC50 is the midpoint of a concentration-inhibition curve. A high value points to weaker potency in that assay. Take `COCO[C@H](c1ccc(OC)c(OC)c1)[C@@H](C)Oc1ccc(Br)cc1OC`: the IC50 at 72 h in data set [1] came to 50.6 µg/mL (≈ 115 µM). Also, the half-maximal inhibitory concentration (IC50) in data set [2] is 49.3 µg/mL (≈ 112 µM); in data set [3] it was 60.3 µg/mL (≈ 137 µM).

In turn, `C/C=C/c1ccc(O[C@H](C)[C@@H](O)c2ccc(OC)cc2)c(OC)c1` showed a half-inhibitory concentration (IC50) at 72 h in data set [1] of 15.5 µg/mL (≈ 47.2 µM). Besides, the IC50 in data set [2] worked out at 1.33 µg/mL (≈ 4.05 µM); in data set [3], 5.54 µg/mL (≈ 16.9 µM).

`C/C=C/c1ccc(O[C@H](C)[C@@H](O)c2ccccc2)c(OC)c1`: the IC50 at 72 h in data set [1] was found to be 11.9 µg/mL (≈ 39.9 µM). Moreover, the IC50 in data set [2] was 3.23 µg/mL (≈ 10.8 µM); in data set [3], 2.29 µg/mL (≈ 7.67 µM).

In data set [1], `COc1cc(-c2ccccc2)ccc1O[C@H](C)[C@@H](O)c1ccccc1` returned a half-inhibitory concentration (IC50) at 72 h of 11.2 µg/mL (≈ 33.5 µM). In addition, the IC50 in data set [2] came out at 5.99 µg/mL (≈ 17.9 µM); in data set [3], 2.48 µg/mL (≈ 7.42 µM).

Turning to `C/C=C/c1ccc(O[C@H](C)[C@@H](OCOC)c2ccccc2)c(OC)c1`, in data set [1], inhibition was half-maximal at 52.3 µg/mL (≈ 153 µM) (IC50 at 72 h). In addition, the IC50 worked out at 47.3 µg/mL (≈ 138 µM) in data set [2] and 52.5 µg/mL (≈ 153 µM) in data set [3].

In the case of `COc1ccc([C@@H](O)[C@@H](C)Oc2ccc(Br)cc2OC)cc1OC`, in data set [1], the IC50 at 72 h came to 20.9 µg/mL (≈ 52.6 µM). Besides, the IC50 was 2.5 µg/mL (≈ 6.29 µM) in data set [2] and 10.8 µg/mL (≈ 27.2 µM) in data set [3].

The compound `C/C=C/c1ccc(O[C@H](C)[C@@H](O)c2ccc(OC)c(OC)c2)c(OC)c1` yielded an IC50 at 72 h in data set [1] of 13.2 µg/mL (≈ 36.8 µM). Besides, the values for the IC50 in data set [2] and in data set [3] were 1.71 µg/mL (≈ 4.77 µM) and 10.6 µg/mL (≈ 29.6 µM), respectively.

In data set [3], `CCCCCCCCCCCCCCCCOP(=O)([O-])OCC[N+](C)(C)C` [MILTEFOSINE] returned an IC50 of 0.144 µg/mL (≈ 0.353 µM).

`COc1ccc([C@H](O)[C@@H](C)Oc2ccc(Br)cc2OC)cc1` showed an IC50 at 72 h in data set [1] of 13.5 µg/mL (≈ 36.8 µM). Also, the half-maximal inhibitory concentration (IC50) worked out at 4.31 µg/mL (≈ 11.7 µM) in data set [2] and 4.79 µg/mL (≈ 13 µM) in data set [3].

`COc1ccc(C(=O)[C@@H](C)Oc2ccc(Br)cc2OC)cc1OC` returned an IC50 at 72 h in data set [1] of 41.6 µg/mL (≈ 105 µM). Also, the half-inhibitory concentration (IC50) is 3.12 µg/mL (≈ 7.89 µM) in data set [2] and 12.1 µg/mL (≈ 30.6 µM) in data set [3].

`C/C=C/c1ccc(O[C@H](C)[C@H](O)c2ccc3c(c2)OCO3)c(OC)c1` displayed a concentration for half-maximal inhibition (IC50) at 72 h in data set [1] of 14.7 µg/mL (≈ 42.9 µM). Moreover, the IC50 in data set [2] came out at 1.73 µg/mL (≈ 5.05 µM); in data set [3], 10.2 µg/mL (≈ 29.8 µM).

In data set [1], `COc1cc(Br)ccc1O[C@H](C)[C@H](O)c1ccc2c(c1)OCO2` displayed an IC50 at 72 h of 48.2 µg/mL (≈ 126 µM). Moreover, the IC50 in data set [2] stood at 10.8 µg/mL (≈ 28.3 µM); in data set [3], 9.2 µg/mL (≈ 24.1 µM).

For the compound `C/C=C/c1ccc(O[C@H](C)[C@@H](O)c2ccc3c(c2)OCO3)c(OC)c1`, the half-inhibitory concentration (IC50) at 72 h in data set [1] came out at 15.3 µg/mL (≈ 44.7 µM). The figures for the IC50 in data set [2] and in data set [3] were 4.59 µg/mL (≈ 13.4 µM) and 6.82 µg/mL (≈ 19.9 µM), respectively.

As for `CCN(CC)CCCC(C)Nc1ccnc2cc(Cl)ccc12` (stereo unspecified) [CHLOROQUINE], in data set [2], the half-maximal inhibitory concentration (IC50) came out at 0.54 µg/mL (≈ 1.69 µM).

With `COc1cc(Br)ccc1O[C@H](C)[C@@H](O)c1cc(OC)c(OC)c(OC)c1`, the IC50 at 72 h in data set [1] was found to be 20.3 µg/mL (≈ 47.5 µM). Also, the IC50 in data set [2] was 8.47 µg/mL (≈ 19.8 µM); in data set [3], 11.3 µg/mL (≈ 26.4 µM).
